Test results from PubChem BioAssay.
A number with no mark means an inactive call. Records with an inconclusive call do not appear. Active and inactive are the calls of the source.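 Rule for the calls, unless noted: active = viability increase at or above a cutoff of the median across tested compounds plus 3 SD (cut at about 8.5% in these data, passing the limit was not always enough); inconclusive = some gains above the cutoff, reason not given; inactive = the rest.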

Experiments:
[1] = OD615 S. cerevisiae growth inhibition, permissive medium, pilot counter-assay, permissive growth control for S. cerevisiae lifespan shortening project (AID 705;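 active = growth inhibition above 25% in both replicates, a cutoff set 3 SD above the mean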); settings: OD615, 24 h, at 10 µM, stronger effect = higher value
Procedure, shortened: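 assay system = Saccharomyces cerevisiae strain carrying genetically modified DeaD replicative-lifespan system | medium = SC raffinose/galactose permissive medium | dosing = 10 µM single dose, 0.25% DMSO | schedule = 24 h compound exposure at 30 °C after 4 h pre-growth | measured by = OD at 615 nm | read-out basis = growth inhibition from lowered OD615 after 24 h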

[2] = Restrictive medium S. cerevisiae growth inhibition, OD615, pilot screen of yeast lifespan reduction project, restrictive growth control (AID 706;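 active = growth inhibition above a set limit, 3 SD over mean compound inhibition, in both replicates, cut at about 43% in these data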;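 note: modified DeaD lifespan yeast strain shifted to restrictive glucose medium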); settings: OD615, 48 h, at 10 µM, stronger effect = higher value
Procedure, shortened: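 Buffer or medium: CSMM-D glucose medium. Material: genetically modified Saccharomyces cerevisiae, DeaD replicative lifespan assay strain. Times: 48 h compound exposure at 30 °C. Measured by: optical density at 615 nm.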

[3] = viability gain of MRP-1-high H69AR cells under doxorubicin, pilot screen, MRP-1 activator project, CellTiter-Glo, duplicate (AID 807); settings: H69AR viability with doxorubicin, CellTiter-Glo luminescence; at 10 µM; stronger effect = higher value;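 note: compound pretreatment 18-22 h then 72 h combined with doxorubicin; 0% = doxorubicin alone and 100% = vehicle without doxorubicin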
[4] = growth suppression of beta-catenin knockout HCT116, pilot screen, human colon tumor cells (AID 823;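 active = cell viability at or below a set limit in both duplicate runs, the limit being the all-compound median minus 4 SD, cut at about 23% in these data, passing the limit was not always enough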;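 note: 0% = wells killed by 20 µM Hyamine and 100% = untreated DMSO cell wells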); settings: CellTiter-Glo, 60 h, at 10 µM, stronger effect = lower value
[5] = growth suppression of PTEN-deleted HCT116, pilot screen, cell-based, HCT116 clonal line, CellTiter-Glo (AID 824;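 active = viability at or below 27.92% in each of two runs, the all-compound median minus 4 SD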;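 note: 0% = 20 µM Hyamine control and 100% = vehicle cell control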); settings: 60 h, at 10 µM, stronger effect = lower value
[6] = inhibitors of the yeast RAM network, pilot screen, dse1pr::URA3 reporter, 5-FOA selection (AID 869;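 active = inhibition over a set limit, the all-compound mean plus 3 SD, in both replicate runs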;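 note: 0% = DMSO wells with no growth and 100% = 10 µM 1-NA-PP1 with full growth; RAM network block rescues cells from 5-FOA so hits raise OD615 growth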); settings: S. cerevisiae dse1pr::URA3 5-FOA growth, OD615, 2 d; at 10 µM; stronger effect = higher value; strain carries analog-sensitive mutant Cbk1 kinase
[7] = RAM signaling pathway blockade in yeast – S. cerevisiae, Pdr1DBD-CYC8 efflux-inhibited sensitized strain, primary screen (AID 1298;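 active = RAM network inhibition above 8.4% in each of two replicates, 3 SD over the compound average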;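 note: 0% = DMSO untreated cells without growth and 100% = 10 µM 1-NA-PP1 full growth; higher means more yeast growth rescued from 5-FOA killing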); settings: S. cerevisiae cbk1-as DSE1-URA3 strain, 5-FOA growth OD615, 2 d; at 50 µM; stronger effect = higher value

| Compound | growth inhibition [1] [%] | growth inhibition [2] [%] | viability increase [3] [%] | viability [4] | viability [5] | inhibition [6] [%] | RAM network inhibition [7] [%] |
| --- | --- | --- | --- | --- | --- | --- | --- |
| COc1ccc(OC)c(S(=O)(=O)n2nc(-c3ccccc3)cc2N)c1 | -6.75 | -2.54 | -2.02 | 104% | 103% | 0.795 | 1.93 |
| CCN(CC)C(=O)C1CCCN(C/C=C/c2ccccc2)C1 (stereo not given) | -5 | -9.31 | -0.55 | 84.9% | 90.9% | 0.74 | -1.53 |
| Cn1c(=O)oc2cc(S(=O)(=O)NC(Cc3ccccc3)C(=O)N3CCCCC3)ccc21 (stereo not given) | -6.13 | -11.9 | -2.55 | 109% | 98.6% | 2.8 | 2.02 |
| CCN(CC)CCCNc1nc2ccccc2[nH]1 | -4 | -5.4 | -0.63 | 99% | 98.3% | 0.52 | 4.31 |
| O=C(c1ccc(S(=O)(=O)N2CCCC2)cc1)N1CCCc2ccccc21 | -17.6 | -13.7 | -4.87 | 95.1% | 92.4% | 0.11 | 1.2 |
| CC(NC(=O)c1ccco1)C(c1cccs1)N1CCN(c2ccccc2)CC1 (stereo not given) | -5.64 | -18.3 | -1.36 | 87.7% | 81.2% | 1.74 | 5.06 |
| COc1ccc(NC(C)=O)c2nc(C)c(C)nc12 | 7.39 | -2.71 | -3.32 | 98% | 93.9% | 1.17 | 1.29 |
| O=C(c1ccccc1)c1cccc(NC(=O)c2ccco2)c1 | -8.52 | -5.33 | -3.35 | 92.5% | 96.3% | -0.895 | -0.72 |
| CCN(CC)S(=O)(=O)c1ccc(S(=O)(=O)N2CCN(CCC#N)CC2)cc1 | -8.46 | -3.54 | -1.58 | 99.6% | 94.7% | 1.38 | -1.32 |
| CCc1ccc(-c2nc(C(N)=O)c3[nH]c(=O)n(-c4ccccc4OC)c3n2)cc1 | -5.67 | -2.13 | -8.43 | 15.6% (active) | 24% (active) | 2.18 | 10.7 |
| O=C(COc1ccccc1)Nc1nnc(-c2ccc(Cl)s2)o1 | -2.75 | 8.75 | -1.36 | 109% | 100% | 2.67 | 1.52 |
| Cc1nnc(Sc2nc3c(c(=O)[nH]c(=O)n3C)n2Cc2ccccc2)s1 | -11.6 | -12.4 | -0.33 | 101% | 103% | 1.61 | 0.73 |
| C1CCc2c(nc3nnnn3c2N2CCOCC2)C1 | -0.9 | 3.85 | 1.82 | 107% | 98.4% | 1.07 | 5.8 |
| CCn1c(C2CC(=O)N(c3cc(C)cc(C)c3)C2)nc2ccccc21 (stereo not given) | -6.28 | -7 | -4.36 | 87% | 85% | 1.13 | 4.85 |
| Cc1cc(NC(=O)CSc2nnc(Cc3cccn3C)n2CCc2ccccc2)no1 | 6.44 | 14.2 | -2.85 | 93.2% | 89.4% | 0.955 | 7.83 |
| Cc1ccc(C2/C(=C(/O)c3ccccc3)C(=O)C(=O)N2CCN2CCOCC2)o1 (stereo not given) | 8.83 | 8.54 | -1.8 | 104% | 96.7% | 0.095 | -0.05 |
| C=CCn1cnc2scc(-c3ccccc3)c2c1=O | 2.71 | 10.9 | -1.68 | 93.6% | 84.2% | 2.52 | 0.21 |
| CC(=O)Nc1ccc(C2Nc3ccccc3C(=O)N2C2CCCCC2)cc1 (stereo not given) | -5.95 | -9.11 | -1.42 | 94.9% | 93.6% | 2.73 | -0.56 |

| Compound | growth inhibition [1] [%] | growth inhibition [2] [%] | viability increase [3] [%] | viability [4] | viability [5] | inhibition [6] [%] | RAM network inhibition [7] [%] |
| --- | --- | --- | --- | --- | --- | --- | --- |
| Cc1c(N2C(=O)CSC23C(=O)Nc2ccccc23)c(=O)n(-c2ccccc2)n1C (stereo not given) | -10.1 | -11.7 | -3.38 | 90.4% | 91.8% | 3.84 | 3.91 |
| Cc1ccnc(N2C(=O)c3ccccc3C2Nc2ccc3c(c2)OCCO3)c1 (stereo not given) | -12.4 | 3.42 | 1.16 | 99.7% | 90.1% | 0.135 | 3.93 |
| COC(=O)C1=C(C)NC(=O)CC1c1cccc(Cl)c1Cl (stereo not given) | -13.4 | -7.53 | -1.92 | 103% | 98% | 2.15 | 1.05 |
| O=C(NCCN1CCOCC1)c1ccc(CS(=O)(=O)c2c(Cl)cccc2Cl)o1 | -0.145 | 5.92 | -0.81 | 110% | 105% | 0.74 | 0.87 |
| O=C(CCN1C(=O)c2ccccc2C1=O)OCn1nnc2ccccc2c1=O | -14.7 | -15.3 | -0.15 | 107% | 100% | 4.12 | 2.39 |
| CC(C)Sc1nnc(NC(=O)C2CC2)s1 | -12.6 | -3.5 | -0.09 | 98.1% | 102% | 1.93 | 3.62 |
| Cc1ccc(OCC(=O)n2nc(C)cc2C)c(Br)c1 | -17.8 | -0.465 | -2.35 | 93.9% | 94.3% | 0.89 | 0.1 |
| O=C(NCC1COc2ccccc2O1)C1CCC(CNc2c(N3CCCCC3)c(=O)c2=O)CC1 (stereo not given) | -8.76 | -9.54 | 0.01 | 88.6% | 86.4% | 2.89 | 4.02 |
| CC(C)N(Cc1nc(-c2ccccc2)no1)C(=O)COc1ccccc1 | -12 | -11.7 | -3.65 | 88.2% | 89.7% | 1.03 | 3.19 |
| CCOc1ccccc1NC(=O)CSc1nnc(Cn2c(=O)sc3ccccc32)n1C | -8.96 | 9.08 | -2.73 | 91.5% | 92% | 1.48 | 2.49 |
| COC(=O)Cn1c(CN2CCN(c3ccc(F)cc3)CC2)nc2c1c(=O)n(C)c(=O)n2C | -1.31 | -4.9 | -0.86 | 85.1% | 86.2% | 2.88 | 1.93 |
| COc1ccc(N=CC2=C(O)CC(C)(C)CC2=O)cc1 | 6.45 | -2.8 | -3.24 | 97.5% | 101% | 0.71 | 1.73 |
| COCCNC(=O)CN(c1cc(C(F)(F)F)ccc1Cl)S(C)(=O)=O | -2.77 | 1.25 | -0.83 | 99.9% | 97.5% | 3.02 | 0.87 |
| CCOCCn1c(SCc2cccc(C)c2)nc2c1c(=O)[nH]c(=O)n2C | -7.34 | 10 | -5.79 | 98% | 87.4% | 0.905 | 2.37 |
| COc1ccccc1N1CCN(C(=O)CCCCn2c(=O)[nH]c3ccsc3c2=O)CC1 | -4.33 | 7.52 | -2.84 | 94% | 88.5% | 2.13 | 5.16 |
| CCCc1cc(C(=O)NCC(C)C)no1 | -3.57 | 13.8 | 0.64 | 109% | 101% | 1.85 | 1.2 |
| COc1ccc(C2C(C(=O)Nc3cccc(C)n3)c3ccccc3C(=O)N2C)cc1 (stereo not given) | -11.3 | -6.23 | -0.69 | 101% | 93.9% | 1.39 | 2.93 |
